OX1R antag-1 = OX1R (HCRTR1) antagonists, primary screen, fluorescence, CHO/OX1R cells, Fluo-8 calcium, orexin A; actives 0.43% (n = 330,000); Orexin/Hypocretin receptor type 1 (Homo sapiens), O43613; Fluo-8 calcium fluorescence; inhibition, % at 5 µM; AID 434989, 2010;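 active = inhibition above its plate's threshold, mean inhibition of all tested compounds on the plate plus 3 SD, cut at about 37% in these data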;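 note: 0% = orexin A challenge wells and 100% = SB-334867-A antagonist wells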
Target sequence (O43613 whole entry, looked up): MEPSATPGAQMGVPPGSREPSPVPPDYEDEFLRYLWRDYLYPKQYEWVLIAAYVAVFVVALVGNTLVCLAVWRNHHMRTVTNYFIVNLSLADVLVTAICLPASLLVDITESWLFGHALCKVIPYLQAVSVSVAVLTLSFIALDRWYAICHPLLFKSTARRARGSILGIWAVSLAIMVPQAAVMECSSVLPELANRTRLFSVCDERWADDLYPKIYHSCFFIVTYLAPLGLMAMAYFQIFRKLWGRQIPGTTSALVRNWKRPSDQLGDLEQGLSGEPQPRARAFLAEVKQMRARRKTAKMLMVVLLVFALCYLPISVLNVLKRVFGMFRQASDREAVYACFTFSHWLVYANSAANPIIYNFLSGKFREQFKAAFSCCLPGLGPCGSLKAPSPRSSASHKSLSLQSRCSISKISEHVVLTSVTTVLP
GPR7 antagonist = GPR7 receptor antagonists, primary screen, cell-based, fluorescence, single concentration; GPR7-expressing cells, fluorescence antagonist assay; Neuropeptides B/W receptor type 1 (Homo sapiens), P48145; inhibition, % at 4.4 µM; AID 1861, 2009; actives 1.1% (n = 290,000); in the data active = inhibition above about 16%, passing the limit was not always enough;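 note: cells stimulated with the agonist NPW; 0% = agonist with vehicle and 100% = vehicle without agonist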
Target sequence (P48145 whole entry, looked up): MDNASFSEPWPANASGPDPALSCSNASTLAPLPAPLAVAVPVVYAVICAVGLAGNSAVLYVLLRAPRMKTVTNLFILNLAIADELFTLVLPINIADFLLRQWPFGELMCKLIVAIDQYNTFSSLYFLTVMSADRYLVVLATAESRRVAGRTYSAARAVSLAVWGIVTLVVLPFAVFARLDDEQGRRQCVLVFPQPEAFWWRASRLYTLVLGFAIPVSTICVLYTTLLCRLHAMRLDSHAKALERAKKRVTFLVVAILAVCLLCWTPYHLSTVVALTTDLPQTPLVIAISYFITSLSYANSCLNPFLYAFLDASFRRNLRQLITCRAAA
TAAR1 antagonist = human TAAR1 antagonists, primary screen, Fluo-8 calcium fluorescence, CHO RD-HGA16 cells. Trace amine-associated receptor 1 (Homo sapiens), Q96RJ0. antagonist. inhibition, % at 3 µM. actives 1.5% (n = 360,000). AID 624466, 2012;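 active = inhibition above a per-plate cutoff, the mean inhibition of test compounds on that plate plus 3 SD, cut at about 49% in these data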;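 note: 0% = DMSO plus EC80 beta-PEA response and 100% = DMSO alone without agonist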
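Test system: hTAAR1-expressing CHO RD-HGA16 cells, Gα16-coupled; Probe or stimulus: EC80 β-phenethylamine stimulus; Compound dosing: single nominal final test compound concentration of 3 µM; Timing: 140 s kinetic read after compound, 140 s after agonist; Signal: Fluo-8 calcium-sensitive fluorescence; Measure: % inhibition of agonist calcium response; Controls: DMSO and EC80 PEA controls.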
TAAR1 agonist = human TAAR1 agonists, primary screen, Fluo-8 calcium fluorescence, CHO RD-HGA16 cells; vehicle wells 0%, saturating PEA agonist 100%; Trace amine-associated receptor 1 (Homo sapiens), Q96RJ0; actives 0.99% (n = 360,000); activation, % at 3 µM;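 active = activation above the mean activation of all test compounds in the run plus 3 SD, cut at about 38% in these data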
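System: CHO-derived RD-HGA16 cells with stable Gα16 and human TAAR1 / Times: 17-24 h plating, Fluo-8 75 min 37 °C, 30 min RT / Technique: calcium-sensitive Fluo-8 signal, excitation 470-495, emission 515-575 nm / Measure: % activation relative to PEA EC100 response / Benchmarks: DMSO and PEA EC100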
CHO parental Ca = ATP-evoked calcium signal inhibitors, parental CHO, primary screen, counter-screen for OX1R antagonist project, cell-based, fluorescence, Fluo-8 calcium dye | parental CHO-K1, ATP-induced calcium, Fluo-8 fluorescence | inhibition, % at 5.6 µM | actives 0.63% (n = 330,000) | AID 463079, 2010;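 active = inhibition above that plate's mean sample inhibition plus 3 SD, cut at about 26% in these data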;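 note: 0% = ATP-challenged DMSO wells and 100% = DMSO wells without ATP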
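Assay system: untransfected parental CHO cell line. Also added: ATP agonist challenge. Dosing: one dose, 5.6 µM nominal. Measured by: Fluo-8 fluorescence. Read-out: % inhibition. Benchmarks: ATP wells versus no-ATP DMSO wells. Repeats: no replicates.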
OX1R antag-2 = antagonists of human orexin 1 receptor (OX1R) | OX1R-expressing cells, FRET antagonist read-out | inhibition, % at 6.6 µM | actives 1.8% (n = 330,000) | Orexin/Hypocretin receptor type 1 (Homo sapiens), O43613; in the data active = inhibition mostly above about 38%, no sharp cut-off; inactive = mostly below about 40%;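 note: 0% = agonist challenge alone and 100% = reference antagonist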
nonsel antag count = nonselective antagonists in TAAR1 counter-screen cells, counter-screen for hTAAR1 antagonist project, cell-based, fluorescence, calcium | shares compounds with TAAR1 antagonist | counterscreen cell line, antagonist mode | inhibition, % at 3 µM | actives 77% (n = 2,400); in the data active = inhibition above about 22%;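 note: CHO-Ga16 host cells stimulated with ATP at an EC80 level; 0% = agonist EC80 plus vehicle and 100% = vehicle without agonist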
TAAR1 ant conf = human TAAR1 antagonists, retest of hits, confirmation, cell-based, fluorescence; TAAR1-expressing cells, fluorescence antagonist read-out; inhibition, % at 3 µM; actives 40% (n = 2,400); shares compounds with TAAR1 antagonist; in the data active = inhibition above about 49%;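 note: CHO-Ga16 host cells challenged with agonist PEA near its EC80; 0% = agonist at EC80 plus vehicle and 100% = vehicle with no agonist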
Ga16 ag counter = calcium activation in Ga16-expressing cells, counter-screen for TAAR1 antagonist project, cell-based, fluorescence. agonist counterscreen. actives 18% (n = 2,400). activation, % at 3 µM. shares compounds with TAAR1 antagonist; in the data active = activation above about 12%;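 note: 0% = vehicle wells and 100% = saturating stimulus response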
TAAR1 ag count = TAAR1 activation by candidate antagonists – cell-based, fluorescence, counter-screen for TAAR1 antagonist project; shares compounds with TAAR1 antagonist; hTAAR1 cell line, agonist mode; activation, % at 3 µM; actives 2% (n = 2,400); AID 651955, 2012; in the data active = activation above about 37%;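 note: CHO cells stably expressing TAAR1 with calcium dye readout; 0% = DMSO vehicle and 100% = full agonist response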
* = called active by the depositor. Shown are actives, neighbours in structure and some others; about 4.5% of the full set was active somewhere.

Screening COc1cc(-c2cc(C(=O)OCC(=O)NC3CC3)c3ccccc3n2)cc(OC)c1OC returned OX1R antag-1 -11.9, TAAR1 antagonist 67.5*, TAAR1 agonist 13.2, CHO parental Ca -22.4, OX1R antag-2 17.6, nonsel antag count 26.9*, TAAR1 ant conf 41.5, Ga16 ag counter 8.3 and TAAR1 ag count 9.5.
`C[C@@H]1COc2cc(N3CCCC3)ccc2S(=O)(=O)N1` gave TAAR1 antagonist 26.9 and TAAR1 agonist -0.8.
CC(C)N(Cc1nccn1C)C(=O)c1cc(COc2ccc3ncccc3c2)on1 was read as OX1R antag-1 -10.0, GPR7 antagonist -7.2, TAAR1 antagonist -3.6, TAAR1 agonist 3.6, CHO parental Ca 1.6 and OX1R antag-2 22.4.
NC(=O)C1CCN(C(=O)c2cc(-c3ccc(Cl)cc3)nc3ccccc23)CC1 was read as OX1R antag-1 -22.8, TAAR1 antagonist 54.1*, TAAR1 agonist 7.2, CHO parental Ca -14.5, OX1R antag-2 9.0, nonsel antag count 22.6*, TAAR1 ant conf 37.8, Ga16 ag counter 7.1 and TAAR1 ag count 1.2.
Cc1ccc(C(=O)NCC(=O)OCC(=O)c2ccc3c(c2)NC(=O)CO3)cc1C was read as OX1R antag-1 7.4, GPR7 antagonist -7.6, TAAR1 antagonist -5.0, TAAR1 agonist 2.0, CHO parental Ca -3.1 and OX1R antag-2 25.9.
`COc1ccc2cc(/C=C3\SC(=S)NC3=O)c(N3CCOCC3)nc2c1` gave OX1R antag-1 -15.1, GPR7 antagonist -8.9, TAAR1 antagonist 52.6*, TAAR1 agonist 3.8, CHO parental Ca -11.0, OX1R antag-2 73.8*, nonsel antag count 36.1*, TAAR1 ant conf 41.8, Ga16 ag counter 5.4 and TAAR1 ag count -0.3.
Cc1ccccc1S(=O)(=O)Oc1ccc2ccc(O)cc2c1 was read as OX1R antag-1 3.6, GPR7 antagonist 8.6, TAAR1 antagonist 66.4*, TAAR1 agonist 3.0, CHO parental Ca 22.2, OX1R antag-2 13.3, nonsel antag count 30.3*, TAAR1 ant conf 44.7, Ga16 ag counter 4.8 and TAAR1 ag count 6.9.
For O=C1c2ccc3c4c(ccc(c24)C(=O)N1CCCCO)C(=O)N(CCCCO)C3=O the results were GPR7 antagonist -11.6, TAAR1 antagonist 8.8 and TAAR1 agonist 4.0.
O=C(c1cc(-c2ccncc2)nc2ccccc12)N1CCN(c2ccccc2O)CC1 was read as OX1R antag-1 -24.2, GPR7 antagonist -2.8, TAAR1 antagonist 60.2*, TAAR1 agonist 15.7, CHO parental Ca -18.5, OX1R antag-2 1.1, nonsel antag count 29.1*, TAAR1 ant conf 46.3, Ga16 ag counter 8.4 and TAAR1 ag count 9.6.
For O=C(Nc1ccccc1)OCCCc1ccccc1 the results were OX1R antag-1 -18.6, GPR7 antagonist -6.9, TAAR1 antagonist -16.0, TAAR1 agonist -1.8, CHO parental Ca -15.2 and OX1R antag-2 9.7.
Cc1oc2cc(O)cc(C)c2c(=O)c1-c1cnn(-c2ccccc2)c1 was read as OX1R antag-1 -6.7, GPR7 antagonist -1.0, TAAR1 antagonist 57.5*, TAAR1 agonist 4.2, CHO parental Ca -7.7, OX1R antag-2 57.7, nonsel antag count 32.9*, TAAR1 ant conf 44.6, Ga16 ag counter 8.2 and TAAR1 ag count 4.5.
For O=C(N/N=C/c1ccccc1F)c1ccccc1OCc1ccccc1 the results were OX1R antag-1 -22.6, GPR7 antagonist 17.4, TAAR1 antagonist 51.2*, TAAR1 agonist 6.8, CHO parental Ca -48.8, OX1R antag-2 21.8, nonsel antag count 8.9, TAAR1 ant conf 35.4, Ga16 ag counter 4.4 and TAAR1 ag count 3.6.
`COc1ccc(CC(=O)Nc2nc(-c3cc(OC)ccc3OC)cs2)cc1` gave OX1R antag-1 -20.9, GPR7 antagonist -12.2, TAAR1 antagonist 55.5*, TAAR1 agonist 11.8, CHO parental Ca -23.2, OX1R antag-2 25.3, nonsel antag count 22.4*, TAAR1 ant conf 34.4, Ga16 ag counter 6.7 and TAAR1 ag count 2.1.
COc1cc(SC)ccc1C(=O)Nc1ccccc1C#N was read as OX1R antag-1 -16.0, GPR7 antagonist -3.7, TAAR1 antagonist 49.8*, TAAR1 agonist 25.1, CHO parental Ca -20.0, OX1R antag-2 13.6, nonsel antag count 8.5, TAAR1 ant conf 15.7, Ga16 ag counter -0.5 and TAAR1 ag count -0.3.
For C[C@H](NC(=O)c1nc[nH]c1C(=O)NCC(=O)OCc1ccccc1)c1ccccc1 the results were OX1R antag-1 -26.2, GPR7 antagonist -2.4, TAAR1 antagonist 64.0*, TAAR1 agonist 16.6, CHO parental Ca -11.7, OX1R antag-2 31.7, nonsel antag count 32.5*, TAAR1 ant conf 50.2*, Ga16 ag counter 8.3 and TAAR1 ag count 8.8.
Screening O=C(Nc1ccncc1)Nc1ccncc1 returned OX1R antag-1 3.1, GPR7 antagonist -7.5, TAAR1 antagonist 1.2, TAAR1 agonist 1.9, CHO parental Ca -3.9 and OX1R antag-2 2.8.
`CCCCNc1nc(-c2ccccc2)nc(-n2ccnc2)n1` gave OX1R antag-1 -23.1, GPR7 antagonist -6.6, TAAR1 antagonist 11.2, TAAR1 agonist 1.4, CHO parental Ca -13.8 and OX1R antag-2 32.0.
`COC(=O)[C@H](Cc1ccccc1)N1CC=CS1(=O)=O` gave TAAR1 antagonist -9.5 and TAAR1 agonist 0.8.
For COc1ccc(-c2ccc3c(n2)CCCN3Cc2ccccc2C(F)(F)F)cc1 the results were TAAR1 antagonist -25.5 and TAAR1 agonist -1.2.

Bioassay records: PubChem, The Scripps Research Institute Molecular Screening Center
